From ChEMBL document CHEMBL2385063, “Identification of 2-(2-(1-naphthoyl)-8-fluoro-3,4-dihydro-1H-pyrido[4,3-b]indol-5(2H)-yl)acetic acid (setipiprant/ACT-129968), a potent, selective, and orally bioavailable chemoattractant receptor-homologous molecule expressed on Th2 cells (CRTH2) antagonist” (J Med Chem, 2013)
≈ marks a conversion by molar mass, not a printed value. Calls of active or inactive are those of the source. No cut-off for these calls is given here.

Tests used:
[1] = Half life in Wistar rat at 1 mg/kg, iv and 10 mg/kg, po; assay type: ADME, organism-based; conditions: in vivo
Procedure, shortened: (§1)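 Male Wistar rats, three animals per experiment, given iv (0.2, 1 or 2 mg/kg) and po (2 or 10 mg/kg) doses as solutions; AUC0-last, plasma clearance, half-life and oral bioavailability derived.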

[2] = Solubility of the compound in aqueous buffer at pH 7; assay type: physicochemical
Procedure, shortened: (§2)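 Compound was stirred in water, 60 mM citrate buffer pH 4 or 70 mM phosphate buffer pH 7 at 300 rpm, 25 °C, for 24 h. The mixture was filtered, and the filtrate concentration was measured by HPLC-UV at 250 nm against a calibration curve.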

Rattus norvegicus [3] = test: AUC(0 to last) in Wistar rat at 1 mg/kg, iv and 10 mg/kg, po; assay type: ADME, organism-based, Plasma; conditions: in vivo; procedure, shortened: as §1
[4] = Elimination half life in Sprague-Dawley rat plasma at 1 mM by HR-LC-MS analysis; assay type: ADME, cell-free; conditions: read-out: beta t1/2
[5] = Volume of distribution at steady state in Wistar rat at 1 mg/kg, iv and 10 mg/kg, po; assay type: ADME, organism-based; conditions: in vivo, read-out: Vdss
Procedure, shortened: (§3)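 Male Wistar rats, three animals per experiment, were dosed intravenously and orally with compound given as solutions.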

[6] = Plasma clearance in Wistar rat at 1 mg/kg, iv and 10 mg/kg, po; assay type: ADME, organism-based; procedure, shortened: as §1
[7] = Oral bioavailability in Wistar rat at 10 mg/kg; assay type: ADME, organism-based; conditions: in vivo; procedure, shortened: as §1
[8] = Solubility of the compound in water at pH 3.9; assay type: physicochemical; procedure, shortened: as §2
[9] = Clearance in beagle dog at 1 mg/kg, iv; assay type: ADME, organism-based, Canis lupus familiaris; design: dose 1 mg/kg, route intravenous; conditions: in vivo
Procedure, shortened: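 Male Beagle dogs, three per experiment, given 1 mg/kg iv as a solution in 10% propylene glycol; plasma clearance determined.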

[10] = Oral bioavailability in beagle dog at 10 mg/kg; assay type: ADME, organism-based, Canis lupus familiaris; conditions: in vivo
Procedure, shortened: (§4)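 Male Beagle dogs, three per experiment, dosed orally at 10 mg/kg (with a 1 mg/kg iv arm) as solutions containing 10% propylene glycol; AUC0-last and oral bioavailability derived.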

[11] = Half life in Wistar rat at 2 mg/kg, iv and 10 mg/kg, po; assay type: ADME, organism-based; conditions: in vivo; procedure, shortened: as §1
[12] = Plasma clearance in Wistar rat at 2 mg/kg, iv and 10 mg/kg, po; assay type: ADME, organism-based; procedure, shortened: as §1
[13] = target: T1, Prostaglandin D2 receptor 2 (Mus musculus) (UniProt Q9Z2J6); test: Partial agonist activity at mouse CRTH2 receptor assessed as calcium flux by cell-based FLIPR assay; assay type: functional
T1 sequence (whole entry): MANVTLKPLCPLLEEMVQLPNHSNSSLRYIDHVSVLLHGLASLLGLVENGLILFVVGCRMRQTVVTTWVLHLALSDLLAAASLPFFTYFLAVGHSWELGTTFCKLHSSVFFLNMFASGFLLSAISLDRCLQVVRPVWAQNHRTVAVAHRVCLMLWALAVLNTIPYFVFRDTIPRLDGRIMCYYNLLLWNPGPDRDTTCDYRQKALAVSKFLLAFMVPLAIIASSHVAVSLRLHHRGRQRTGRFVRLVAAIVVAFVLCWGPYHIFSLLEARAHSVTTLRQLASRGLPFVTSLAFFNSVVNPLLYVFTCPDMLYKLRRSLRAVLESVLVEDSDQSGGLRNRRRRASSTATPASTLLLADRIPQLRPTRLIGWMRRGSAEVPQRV

[14] = Volume of distribution at steady state in Wistar rat at 2 mg/kg, iv and 10 mg/kg, po; assay type: ADME, organism-based; conditions: in vivo, read-out: Vdss; procedure, shortened: as §3
Canis familiaris = test: AUC (0 to last) in beagle dog at 10 mg/kg, po; assay type: ADME, organism-based, Canis lupus familiaris, Plasma; design: time 0 - last, dose 10 mg/kg, route oral; conditions: in vivo; procedure, shortened: as §4
[15] = target: T2, Chemoattractant receptor-homologous molecule expressed on Th2 cells (Cavia porcellus) (UniProt Q56D28); test: Partial agonist activity at guinea pig CRTH2 receptor assessed as calcium flux by cell-based FLIPR assay; assay type: functional
T2 sequence (whole entry): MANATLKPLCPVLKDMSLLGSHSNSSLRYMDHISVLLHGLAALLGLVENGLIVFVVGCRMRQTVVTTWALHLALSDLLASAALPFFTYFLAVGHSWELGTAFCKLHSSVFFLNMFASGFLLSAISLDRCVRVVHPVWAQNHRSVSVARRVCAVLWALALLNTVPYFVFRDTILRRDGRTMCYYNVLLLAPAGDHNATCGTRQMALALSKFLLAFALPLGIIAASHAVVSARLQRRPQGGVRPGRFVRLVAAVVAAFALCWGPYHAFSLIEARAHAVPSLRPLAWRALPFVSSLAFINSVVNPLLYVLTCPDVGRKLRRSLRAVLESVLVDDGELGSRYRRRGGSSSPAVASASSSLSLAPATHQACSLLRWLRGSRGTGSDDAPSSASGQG

[16] = Solubility of the compound in water at pH 4.3; assay type: physicochemical; procedure, shortened: as §2
Rattus norvegicus [17] = test: AUC(0 to last) in Wistar rat at 2 mg/kg, iv and 10 mg/kg, po; assay type: ADME, organism-based, Plasma; conditions: in vivo; procedure, shortened: as §1
[18] = Solubility of the compound in water; assay type: physicochemical; procedure, shortened: as §2
[19] = Solubility of the compound in water at pH 5.7; assay type: physicochemical
Procedure, shortened: (§5)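 Compound stirred in 200 μL water at 300 rpm, 25 °C, for 24 h. The biphasic mixture was vacuum-filtered. Filtrate concentration was measured by reversed-phase HPLC with UV detection at 250 nm and quantified from peak area against a calibration curve.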

[20] = Volume of distribution at steady state in Wistar rat at 0.2 mg/kg, iv and 2 mg/kg, po; assay type: ADME, organism-based; conditions: in vivo, read-out: Vdss; procedure, shortened: as §3
[21] = Oral bioavailability in Wistar rat at 2 mg/kg; assay type: ADME, organism-based; conditions: in vivo; procedure, shortened: as §1
[22] = Plasma clearance in Wistar rat at 0.2 mg/kg, iv and 2 mg/kg, po; assay type: ADME, organism-based; procedure, shortened: as §1
[23] = Solubility of the compound in water at pH 3.8; assay type: physicochemical; procedure, shortened: as §2
[24] = Half life in Wistar rat at 0.2 mg/kg, iv and 2 mg/kg, po; assay type: ADME, organism-based; conditions: in vivo; procedure, shortened: as §1
Rattus norvegicus [25] = test: AUC(0 to last) in Wistar rat at 0.2 mg/kg, iv and 2 mg/kg, po; assay type: ADME, organism-based, Plasma; conditions: in vivo; procedure, shortened: as §1
CYP2D6 = CYP2D6 (Homo sapiens, UniProt P10635); test: Inhibition of CYP2D6 in human liver microsomes assessed as dextromethorphan O-demethylation by LC-MS/MS analysis; assay type: ADME, Microsome; conditions: human, liver microsomes, probe dextromethorphan (O-demethylation)
Chain of CYP2D6 (P10635 whole entry): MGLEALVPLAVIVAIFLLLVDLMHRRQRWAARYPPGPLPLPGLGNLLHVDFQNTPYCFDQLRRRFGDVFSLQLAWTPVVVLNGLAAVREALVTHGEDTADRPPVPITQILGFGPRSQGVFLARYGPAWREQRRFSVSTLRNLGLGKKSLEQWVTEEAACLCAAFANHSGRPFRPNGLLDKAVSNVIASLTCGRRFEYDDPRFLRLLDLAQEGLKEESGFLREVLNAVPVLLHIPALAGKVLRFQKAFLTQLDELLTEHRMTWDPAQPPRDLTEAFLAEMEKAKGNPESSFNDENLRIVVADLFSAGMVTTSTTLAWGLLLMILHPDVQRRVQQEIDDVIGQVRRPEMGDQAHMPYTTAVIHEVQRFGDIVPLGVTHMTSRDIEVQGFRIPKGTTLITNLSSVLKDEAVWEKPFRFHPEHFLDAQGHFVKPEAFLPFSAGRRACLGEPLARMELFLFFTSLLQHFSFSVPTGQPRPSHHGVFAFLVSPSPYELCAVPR

CYP3A4 = CYP3A4 (Homo sapiens, UniProt P08684); test: Inhibition of CYP3A4 in human liver microsomes assessed as midazolam-1'-hydroxylation by LC-MS/MS analysis; assay type: ADME, Microsome; conditions: human, liver microsomes, probe midazolam (1'-hydroxylation)
Chain of CYP3A4 (P08684 whole entry): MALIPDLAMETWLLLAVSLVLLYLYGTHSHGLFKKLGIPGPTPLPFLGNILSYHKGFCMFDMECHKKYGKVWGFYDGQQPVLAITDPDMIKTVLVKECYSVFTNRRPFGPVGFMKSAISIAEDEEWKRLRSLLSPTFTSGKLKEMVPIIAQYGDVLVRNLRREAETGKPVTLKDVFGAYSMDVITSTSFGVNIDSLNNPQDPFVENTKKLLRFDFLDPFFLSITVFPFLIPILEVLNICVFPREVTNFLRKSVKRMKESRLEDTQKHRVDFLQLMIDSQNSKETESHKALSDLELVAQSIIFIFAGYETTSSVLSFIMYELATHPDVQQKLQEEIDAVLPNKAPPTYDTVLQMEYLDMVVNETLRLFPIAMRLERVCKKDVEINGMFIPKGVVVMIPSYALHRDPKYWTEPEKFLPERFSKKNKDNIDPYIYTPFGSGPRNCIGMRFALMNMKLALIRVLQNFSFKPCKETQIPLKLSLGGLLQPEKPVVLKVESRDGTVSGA

[26] = Solubility of the compound in water at pH 4.9; assay type: physicochemical; procedure, shortened: as §5

SMILES	half-life [1] [h]	solubility [2] [µg/mL]	AUClast (Rattus norvegicus [3]) [ng·h/mL]	half-life [4] [h]	Vd [5] [L/kg]	clearance [6] [mL/min/kg]	bioavailability [7] [%]	Activity [13]	Activity [15]	solubility [16] [µg/mL]	other results
O=C(O)Cn1c2c(c3cc(F)ccc31)CN(C(=O)c1cccs1)CC2	0.6	930 (≈ 2590 µM)	244	> 4	0.4	36	5				solubility [8]: 50 µg/mL (≈ 140 µM)
O=C(O)Cn1c2c(c3cc(F)ccc31)CN(C(=O)c1cccc3ccccc13)CC2 [SETIPIPRANT]		880 (≈ 2190 µM)		> 4			44	Active	Active	50 (≈ 124 µM)	clearance [9]: 1.3 mL/min/kg; bioavailability [10]: 55%; half-life [11]: 6 h; clearance [12]: 1.3 mL/min/kg; Vd [14]: 0.4 L/kg; AUClast (Canis familiaris): 91100 ng·h/mL; AUClast (Rattus norvegicus [17]): 58500 ng·h/mL
O=C(O)Cn1c2c(c3ccccc31)CN(C(=O)c1cccc3ccccc13)CC2	5.8	830 (≈ 2160 µM)	57300	> 4	0.4	1.1	36	Active	Active		solubility [18]: 335 µg/mL (≈ 871 µM)
O=C(O)Cn1c2c(c3cc(F)ccc31)CN(C(=O)Cc1cccc3ccccc13)CC2		560 (≈ 1340 µM)		> 4							solubility [19]: 28 µg/mL (≈ 67.2 µM)
CCc1ccc(-c2ccc(C(=O)N3CCc4c(c5ccccc5n4CC(=O)O)C3)cc2)cc1		30 (≈ 68.4 µM)		> 4			4			2 (≈ 4.56 µM)	half-life [11]: 0.5 h; clearance [12]: 35 mL/min/kg; Vd [14]: 0.4 L/kg; AUClast (Rattus norvegicus [17]): 171 ng·h/mL
O=C(O)Cn1c2c(c3cc(F)ccc31)CN(C(=O)Cc1c[nH]c3ccccc13)CC2		800 (≈ 1970 µM)		> 4							Vd [20]: 0.4 L/kg; bioavailability [21]: 2%; clearance [22]: 11 mL/min/kg; solubility [23]: 45 µg/mL (≈ 111 µM); half-life [24]: 1.2 h; AUClast (Rattus norvegicus [25]): 62 ng·h/mL
O=C(O)Cn1c2c(c3ccccc31)CN(C(=O)c1cccc(Cl)c1)CC2		815 (≈ 2210 µM)		> 4							solubility [23]: 110 µg/mL (≈ 298 µM)
O=C(O)Cn1c2c(c3ccccc31)CN(C(=O)c1ccccc1)CC2			6300	> 4	0.4					64 (≈ 191 µM)	IC50 (CYP2D6): > 50 µM; IC50 (CYP3A4): > 50 µM
O=C(O)Cn1c2c(c3cc(F)ccc31)CN(C(=O)c1cccc(Cl)c1)CC2	2.3	1000 (≈ 2590 µM)	6450	> 4	0.4	5.9	23	Active	Active		clearance [9]: 11 mL/min/kg; bioavailability [10]: 64%; solubility [26]: 25 µg/mL (≈ 64.6 µM); AUClast (Canis familiaris): 9620 ng·h/mL
